# In paper PMC4372299 (Molecular imaging and biology : MIB : the official …, 2014):
# pKi: −log10 of the molar value.
# Experiments:
# TSPO [1] = target: T1, TSPO (Rattus norvegicus, UniProt P16257); assay: Dynamic PET with compartmental modeling in C6 glioma-bearing rats; type: in vivo; settings: for K1 / k2 / k3 / k4: 2-tissue 4-parameter model, n = 5, Mean ± SEM; for %ID/cc (90 min) / K1/k2 / VT=(K1/k2)(1+k3/k4) / k3/k4 (binding potential): C6-glioma bearing rats n = 5, Mean ± SEM
# Procedure, shortened: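 Male Wistar rats (10 weeks, ~300 g) were implanted with 1.0 × 10⁵ C6 cells in the right hemisphere 2 weeks before imaging, then catheterised and localised by T₂ MRI. Radiotracer 1.2 ± 0.2 mCi was given as a jugular bolus for 90-min dynamic PET with CT attenuation correction. Arterial input was TLC metabolite-corrected. Tumour and contralateral-brain TACs were fitted with 1- and 2-tissue models to give K₁–k₄, V_T and BP_ND.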
# TSPO [2] = target: TSPO (Mus musculus, UniProt P50637); assay: Dynamic PET accumulation and displacement of [18F]VUIIS1008 in healthy mice; type: in vivo
# TSPO [3] = settings: cited from earlier work; for enhancement in binding affinity compared to DPA-714: TSPO affinity vs DPA-714
# TSPO [4] = target: T1, TSPO; assay: Pre-blocking PET study with non-radioactive VUIIS1008 in C6 glioma-bearing rats; type: in vivo; settings: pre-blocking with VUIIS1008 10 mg/kg, range of 2 rats
# Procedure, shortened: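 In C6 glioma-bearing Wistar rats, the non-radioactive ligand (10 mg/kg i.v.) was given 5 min before a radiotracer bolus (1.2 ± 0.2 mCi via jugular catheter). Dynamic PET ran for 60 min with a metabolite-corrected arterial input function. Tumour and contralateral normal-brain TACs were fitted to a 2-tissue, 4-parameter model, and the range from 2 rats is reported.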
# [5] = challenger 10 mg/kg at scan mid-point (30 min)
smiles,measurement,setting,value
"CCc1cc(CC)n2nc(-c3ccc(OCC[18F])cc3)c(CC(=O)N(CC)CC)c2n1 [[^18F]VUIIS1008, 2-(5,7-diethyl-2-(4-(2-[^18F]fluoroethoxy)phenyl)pyrazolo[1,5-a]pyrimidin-3-yl)-N,N-diethylacetamide]",VT ratio between tumor and normal brain,TSPO [1]; C6 glioma-bearing rats,6.0
same,clearance of tracer from plasma,"TSPO [1]; C6 glioma-bearing rats, n = 6",cleared rapidly
same,K1,TSPO [1]; normal brain,0.881 ± 0.392
same,k2,TSPO [1]; normal brain,2.078 ± 1.666
same,k3,TSPO [1]; normal brain,0.172 ± 0.070
same,k4,TSPO [1]; normal brain,0.037 ± 0.004
same,%ID/cc (90 min),TSPO [1]; normal brain,0.103 ± 0.031 %ID/cc
same,K1/k2,TSPO [1]; normal brain,0.86 mL/g
same,VT=(K1/k2)(1+k3/k4),TSPO [1]; normal brain,4.210 ± 1.612
same,k3/k4 (binding potential),TSPO [1]; normal brain,4.435 ± 1.387
same,K1/k2,"TSPO [1]; normal brain, listed as 18F-VUIIS1008",0.855 ± 0.325 mL/g
same,K1,TSPO [1]; tumor (C6 glioma),0.709 ± 0.306
same,k2,TSPO [1]; tumor (C6 glioma),0.442 ± 0.101
same,k3,TSPO [1]; tumor (C6 glioma),0.113 ± 0.013
same,k4,TSPO [1]; tumor (C6 glioma),0.009 ± 0.002
same,%ID/cc (90 min),TSPO [1]; tumor,0.310 ± 0.051 %ID/cc
same,K1/k2,TSPO [1]; tumor,1.90 mL/g
same,VT=(K1/k2)(1+k3/k4),TSPO [1]; tumor,25.224 ± 10.035
same,k3/k4 (binding potential),TSPO [1]; tumor,12.63
same,K1/k2,"TSPO [1]; tumor, listed as 18F-VUIIS1008",1.902 ± 0.816 mL/g
same,k3/k4 (binding potential),"TSPO [1]; tumor, listed as 18F-VUIIS1008",12.634 ± 1.406
same,"binding reversibility in healthy, TSPO-rich tissues",TSPO [2]; dynamic PET,reversible binding
same,enhancement in binding affinity compared to DPA-714,TSPO [3],approximately 36 fold
same,K1/k2,TSPO [4]; normal brain,0.059 – 0.061
same,VT=(K1/k2)(1+k3/k4),TSPO [4]; normal brain,0.380 – 0.615
same,k3/k4 (binding potential),TSPO [4]; normal brain,4.888 – 13.507
same,K1/k2,TSPO [4]; tumor,0.124 – 0.143
same,VT=(K1/k2)(1+k3/k4),TSPO [4]; tumor,0.618 – 0.767
same,k3/k4 (binding potential),TSPO [4]; tumor,3.972 – 4.368
"CCc1cc(CC)n2nc(-c3ccc(OCCF)cc3)c(CC(=O)N(CC)CC)c2n1 [VUIIS1008, 2-(5,7-diethyl-2-(4-(2-fluoroethoxy)phenyl)pyrazolo[1,5-a]pyrimidin-3-yl)-N,N-diethylacetamide]",displacement of [18F]VUIIS1008 from myocardium and lung tissue,TSPO [2]; [5],rapid and significant displacement
same,displacement of [18F]VUIIS1008 from renal tissue,TSPO [2]; [5],partial displacement
same,enhancement in binding affinity compared to DPA-714,TSPO [3],36 fold
same,pKi,"TSPO [3]; read-out: Ki (binding affinity), TSPO",9.52
